ChEMBL document CHEMBL1137992, “Long hydrocarbon chain keto diols and diacids that favorably alter lipid disorders in vivo” (J Med Chem, 2004)

Key:
Assay type in all cases: functional
Rattus norvegicus [1] = experiment: Amount of non-HDL-cholesterol in obese Zucker rats after 1 week of treatment at a dose of 100 mg/kg/day
Method in brief: (§1)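 Female Zucker fatty rats [Crl:(Zuc)-faBR], 10–12 weeks old (400–500 g), dosed once daily by oral gavage in 20% EtOH/80% PEG-200 (dose volume 0.25% of body weight). Rats were fasted 6 h and bled before dosing and at day 7 (orbital plexus), and at day 14 (cardiac puncture). Serum cholesterol fractions came from Superose 6 gel-filtration lipoprotein profiles (% peak area × serum total cholesterol). Values are mean ± SEM.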

Rattus norvegicus [2] = experiment: Amount of non-HDL-cholesterol in obese Zucker rats after 2 weeks of treatment at a dose of 3 mg/kg/day
Method in brief: (§2)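 Female obese Zucker fatty rats [Crl:(Zuc)-faBR], 10–12 weeks old (400–500 g), on chow. Compound in 20% EtOH/80% PEG-200 (v/v) given by daily oral gavage. After a 6-h fast, serum was taken before dosing and at 7 days (orbital plexus), and at 14 days (cardiac puncture). Lipoprotein cholesterol came from Superose 6HR gel-filtration profiles × serum total cholesterol. Mean ± SEM.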

Rattus norvegicus [3] = experiment: Percent increase in non-HDL-cholesterol in obese Zucker rats after 2 weeks of treatment at a dose of 0 mg/kg/day
Method in brief: (§3)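 Female Zucker fatty rats [Crl:(Zuc)-faBR], 10–12 weeks, 400–500 g, acclimated 7 days on chow. Compound or vehicle (20% EtOH/80% PEG-200) given by daily oral gavage for 2 weeks, 0–100 mg/kg/day. After a 6 h fast, blood was taken before dosing, at 1 wk and at 2 wk. Serum lipids, NEFA and insulin (ELISA) were measured; glucose by glucometer. HDL/non-HDL-C came from Superose 6 gel-filtration profiles. Values are % change from pretreatment, mean ± SEM.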

Rattus norvegicus [4] = experiment: Percent increase in HDL-cholesterol in obese Zucker rats after 1 week of treatment at a dose of 10 mg/kg/day; method in brief: as §3
Rattus norvegicus [5] = experiment: Percent increase in nonesterified fatty acids in obese Zucker rats after 2 weeks of treatment at a dose of 3 mg/kg/day; method in brief: as §3
Rattus norvegicus [6] = experiment: Percent increase in non-HDL-cholesterol in obese Zucker rats after 1 week of treatment at a dose of 0 mg/kg/day; method in brief: as §3
Rattus norvegicus [7] = experiment: Amount of non-HDL-cholesterol in obese Zucker rats at pre-treatment at a dose of 10 mg/kg/day; method in brief: as §2
Rattus norvegicus [8] = experiment: Amount of glucose in obese Zucker rats after 2 weeks of treatment at a dose of 10 mg/kg/day
Method in brief: (§4)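 Female Zucker fatty rats [Crl:(Zuc)-faBR], 10–12 weeks old (400–500 g), gavaged daily with vehicle (20% EtOH/80% PEG-200, 0.25% of body weight) or compound. After a 6-h fast, blood glucose was read by glucometer from tail-prick blood of unanesthetized rats before dosing and after 1 and 2 weeks. Values are mean ± SEM.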

Rattus norvegicus [9] = experiment: Percent decrease in nonesterified fatty acids in obese Zucker rats after 1 week of treatment at a dose of 30 mg/kg/day; set-up: scale not given: the % may be the effect or the level left; method in brief: as §3
Rattus norvegicus [10] = experiment: Amount of non-HDL-cholesterol in obese Zucker rats after 2 weeks of treatment at a dose of 10 mg/kg/day; method in brief: as §1
Rattus norvegicus [11] = experiment: Percent decrease in HDL-cholesterol in obese Zucker rats after 2 weeks of treatment at a dose of 0 mg/kg/day; set-up: scale not given: the % may be the effect or the level left; method in brief: as §3
Rattus norvegicus [12] = experiment: Percent increase in triglycerides in obese Zucker rats after 1 week of treatment at a dose of 0 mg/kg/day; method in brief: as §3
Rattus norvegicus [13] = experiment: Amount of glucose in obese Zucker rats after 1 week of treatment at a dose of 30 mg/kg/day; method in brief: as §4
Rattus norvegicus [14] = experiment: Percent increase in nonesterified fatty acids in obese Zucker rats after 2 weeks of treatment at a dose of 0 mg/kg/day; method in brief: as §3
Rattus norvegicus [15] = experiment: Percent increase in HDL-cholesterol in obese Zucker rats after 2 weeks of treatment at a dose of 10 mg/kg/day; method in brief: as §3
Rattus norvegicus [16] = experiment: Percent decrease in nonesterified fatty acids in obese Zucker rats after 1 week of treatment at a dose of 10 mg/kg/day; set-up: scale not given: the % may be the effect or the level left; method in brief: as §3
Rattus norvegicus [17] = experiment: Percent increase in nonesterified fatty acids in obese Zucker rats after 2 weeks of treatment at a dose of 100 mg/kg/day; method in brief: as §3
Rattus norvegicus [18] = experiment: Percent increase in HDL-cholesterol in obese Zucker rats after 2 weeks of treatment at a dose of 100 mg/kg/day; method in brief: as §3
Rattus norvegicus [19] = experiment: Percent decrease in non-HDL-cholesterol in obese Zucker rats after 2 weeks of treatment at a dose of 100 mg/kg/day; set-up: scale not given: the % may be the effect or the level left; method in brief: as §3
Rattus norvegicus [20] = experiment: Amount of nonesterified fatty acids in obese Zucker rats after 2 weeks of treatment at a dose of 30 mg/kg/day
Method in brief: (§5)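 Female Zucker fatty rats [Crl:(Zuc)-faBR], 10–12 weeks old (400–500 g), dosed once daily by oral gavage in 20% EtOH/80% PEG-200 for up to 14 days. After a 6-h fast, serum was taken pre-dose, at day 7 (orbital venous plexus, O2/CO2 anaesthesia) and at day 14 (cardiac puncture), stored at −80 °C, and assayed on a Hitachi 912 automatic analyzer. Mean ± SEM.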

Rattus norvegicus [21] = experiment: Percent decrease in insulin in obese Zucker rats after 2 weeks of treatment at a dose of 0 mg/kg/day; set-up: scale not given: the % may be the effect or the level left; method in brief: as §3
Rattus norvegicus [22] = experiment: Percent decrease in triglycerides in obese Zucker rats after 1 week of treatment at a dose of 100 mg/kg/day; set-up: scale not given: the % may be the effect or the level left; method in brief: as §3
Rattus norvegicus [23] = experiment: Percent decrease in nonesterified fatty acids in obese Zucker rats after 2 weeks of treatment at a dose of 100 mg/kg/day; set-up: scale not given: the % may be the effect or the level left; method in brief: as §3
Rattus norvegicus [24] = experiment: Amount of nonesterified fatty acids in obese Zucker rats after 2 weeks of treatment at a dose of 100 mg/kg/day; method in brief: as §5
Rattus norvegicus [25] = experiment: Percent decrease in non-HDL-cholesterol in obese Zucker rats after 1 week of treatment at a dose of 100 mg/kg/day; set-up: scale not given: the % may be the effect or the level left; method in brief: as §3
Rattus norvegicus [26] = experiment: Percentage change of HDL cholesterol levels in obese female Zucker rats after 2 weeks of pre-treatment at a dose of 100 mg/kg/day
Method in brief: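 Obese female Zucker fatty rats were gavaged once daily with 30 or 100 mg/kg/day in 20% EtOH/80% PEG-200 for 2 weeks. Sera were collected after a 6 h fast, before dosing, at 1 week (orbital plexus) and at 2 weeks (cardiac puncture). HDL-C was total cholesterol multiplied by HDL area fraction from gel-filtration lipoprotein profiles. Reported as % change from pretreatment ± SEM.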

Rattus norvegicus [27] = experiment: Amount of nonesterified fatty acids in obese Zucker rats after 1 week of treatment at a dose of 10 mg/kg/day; method in brief: as §5
Rattus norvegicus [28] = experiment: Percent increase in insulin in obese Zucker rats after 2 weeks of treatment at a dose of 30 mg/kg/day; method in brief: as §3
Rattus norvegicus [29] = experiment: Percent decrease in nonesterified fatty acids in obese Zucker rats after 2 weeks of treatment at a dose of 30 mg/kg/day; set-up: scale not given: the % may be the effect or the level left; method in brief: as §3
Rattus norvegicus [30] = experiment: Percent decrease in insulin in obese Zucker rats after 1 week of treatment at a dose of 100 mg/kg/day; set-up: scale not given: the % may be the effect or the level left; method in brief: as §3
Rattus norvegicus [31] = experiment: Percent decrease in nonesterified fatty acids in obese Zucker rats after 1 week of treatment at a dose of 3 mg/kg/day; set-up: scale not given: the % may be the effect or the level left; method in brief: as §3
Rattus norvegicus [32] = experiment: Percent decrease in nonesterified fatty acids in obese Zucker rats after 2 weeks of treatment at a dose of 3 mg/kg/day; set-up: scale not given: the % may be the effect or the level left; method in brief: as §3

`CC(C)(CO)CCCCC(=O)CCCCC(C)(C)CO` gave an Activity (Rattus norvegicus [1]) of 23 mg/dL, an Activity (Rattus norvegicus [2]) of 22 mg/dL and an Activity (Rattus norvegicus [3]) of 20%. The Activity (Rattus norvegicus [4]) was 13%, the Activity (Rattus norvegicus [5]) was 45% and the Activity (Rattus norvegicus [6]) was 44%. For the same compound, the Activity (Rattus norvegicus [7]) was 25 mg/dL, the Activity (Rattus norvegicus [8]) was 110 mg/dL and the Activity (Rattus norvegicus [9]) was -21%. The Activity (Rattus norvegicus [10]) was 25 mg/dL, the Activity (Rattus norvegicus [11]) was -15% and the Activity (Rattus norvegicus [12]) was 19%. The Activity (Rattus norvegicus [13]) was 112 mg/dL, the Activity (Rattus norvegicus [14]) was 33% and the Activity (Rattus norvegicus [15]) was 15%. For the same compound, the Activity (Rattus norvegicus [16]) was -18% and the Activity (Rattus norvegicus [17]) was -33%.
`CC(C)(CCCCC(=O)CCCCC(C)(C)C(=O)O)C(=O)O` showed an Activity (Rattus norvegicus [18]) of 79%, an Activity (Rattus norvegicus [1]) of 18 mg/dL and an Activity (Rattus norvegicus [2]) of 24 mg/dL. For the same compound, the Activity (Rattus norvegicus [19]) was -29%, the Activity (Rattus norvegicus [7]) was 40 mg/dL and the Activity (Rattus norvegicus [8]) was 113 mg/dL. It also gave an Activity (Rattus norvegicus [20]) of 1.1 mg/dL, an Activity (Rattus norvegicus [9]) of -29% and an Activity (Rattus norvegicus [10]) of 27 mg/dL. For the same compound, the Activity (Rattus norvegicus [21]) was -31%, the Activity (Rattus norvegicus [22]) was -60% and the Activity (Rattus norvegicus [23]) was -45%. The Activity (Rattus norvegicus [24]) was 0.66 mg/dL, the Activity (Rattus norvegicus [13]) was 115 mg/dL and the Activity (Rattus norvegicus [25]) was -42%. For the same compound, the Change (Rattus norvegicus [26]) was 78% and the Activity (Rattus norvegicus [27]) was 0.92 mg/dL.
With `CC(C)(CCCCCC(=O)CCCCCC(C)(C)C(=O)O)C(=O)O` the Activity (Rattus norvegicus [28]) was -21%, the Activity (Rattus norvegicus [3]) was 40% and the Activity (Rattus norvegicus [19]) was -88%. For the same compound, the Activity (Rattus norvegicus [29]) was -49%, the Activity (Rattus norvegicus [4]) was 58% and the Activity (Rattus norvegicus [6]) was 45%. The Activity (Rattus norvegicus [30]) was -46%, the Activity (Rattus norvegicus [11]) was -9% and the Activity (Rattus norvegicus [23]) was -52%. It also gave an Activity (Rattus norvegicus [12]) of 18%, an Activity (Rattus norvegicus [31]) of -15% and an Activity (Rattus norvegicus [15]) of 60%. It also gave an Activity (Rattus norvegicus [32]) of -23% and an Activity (Rattus norvegicus [16]) of -17%.
